Laboratory results published in ChEMBL document CHEMBL1629653, “CMY-31 and CMY-36 cephalosporinases encoded by ColE1-like plasmids” (Antimicrob Agents Chemother, 2009).

Experiments:
[1] = Ratio of Kcat to Km of CMY-2 by spectrophotometry
Method in brief: (§1)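 CMY β-lactamases purified from sonicated, ultracentrifuge-clarified extracts of E. coli DH5α clones (pB-cmy36, pB-cmy2) by Q- then S-Sepharose ion exchange (>90% pure by SDS-PAGE); steady-state hydrolysis kinetics measured spectrophotometrically, CMY-2 run in parallel.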

[2] = Activity of CMY-2 by spectrophotometry; method in brief: as §1

`CC1(C)S[C@@H]2[C@H](NC(=O)Cc3ccccc3)C(=O)N2[C@H]1C(=O)O` showed a kcat/Km [1] of 2.5e+07 M⁻¹ s⁻¹, a Km [2] of 0.4 µM and a kcat [2] of 10 s⁻¹.
Work on `O=C(Cc1cccs1)N[C@@H]1C(=O)N2C(C(=O)[O-])=C(C[n+]3ccccc3)CS[C@H]12` yielded a kcat/Km [1] of 2.5e+06 M⁻¹ s⁻¹, a Km [2] of 120 µM and a kcat [2] of 300 s⁻¹.
With `CO/N=C(\C(=O)N[C@@H]1C(=O)N2C(C(=O)O)=C(COC(C)=O)CS[C@H]12)c1csc(N)n1` the kcat [2] was less than 0.01 s⁻¹.
`O=C(Cc1cccs1)N[C@@H]1C(=O)N2C(C(=O)O)=C(/C=C/c3ccc([N+](=O)[O-])cc3[N+](=O)[O-])CS[C@H]12` showed a kcat/Km [1] of 9.8e+07 M⁻¹ s⁻¹, a Km [2] of 10 µM and a kcat [2] of 980 s⁻¹.
